SUMO Mot1 rescue – blocks SUMOylation pathway, rescuing yeast Mot1-301 growth; growth rescue, % at 18.8 µM; S. cerevisiae Mot1-301 growth rescue, ATP luminescence, 38.5C; percent above DMSO median, 100 means doubled; 320,000 tested, 1% active;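 active means every valid replicate shows activation above 250% relative to neutral control wells; inactive means the rest, any valid replicate at or below 250%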;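 further: OY570 slx delta 5 strain wells were the positive control but not used for scaling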
Efflux pump inh – inhibitors of Candida antifungal efflux pumps expressed in yeast | S. cerevisiae Candida pump triplex, Nile Red efflux | inhibition, % at 10 µM | 330,000 tested, 0.44% active | AID 485275;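 active means plate passing quality check with inhibition over a set limit, or well fluorescence over plate mean plus 4 SD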;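 further: Nile Red retained in pooled yeast measured as flow cytometry median fluorescence; 0% = buffer negative control and 100% = Enniatin B positive control; higher means more Nile Red kept so more efflux inhibition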
RTF Ca sens act – cardiac RTF calcium sensitization. P19429+P45379. IANBD-labeled TnC RTF fluorescence at EC20 calcium; 0% EC20 calcium, 100% full calcium. activation, % at 7.2 µM. 340,000 tested, 0.24% active;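 active means activation above the mean over all tested compounds plus 3 SD, cut at about 30% in these data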;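 further: rise in fluorescence read as greater calcium sensitivity of cardiac thin filaments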
RTF Ca sens inh – cardiac RTF calcium desensitization. 340,000 tested, 0.12% active. inhibition, % at 7.15 µM. IANBD-labeled cardiac RTF, Ca2+ fluorescence;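 active means inhibition above the mean inhibition of all tested compounds plus 3 SD, cut at about 17% in these data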;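 further: assay run at fixed EC70 calcium of 1.6 mM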
ARNT TACC3 PPI – disruptors of human ARNT/TACC3 interaction. Q9Y6A5. AlphaScreen His-ARNT PAS-B/GST-TACC3 binding, luminescence; TACC3 fragment carries E629A point mutation. inhibition, % at 9.99 µM. 390,000 tested, 0.66% active;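 active means mean inhibition of replicates at least 50% and at least half of replicates each reaching 50%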;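 further: 0% = complete ARNT plus TACC3 wells and 100% = ARNT alone without TACC3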
UCH37 inh – blocks the human deubiquitinase UCH37; Q9Y5K5; purified proteasome/UCH37, Ub-AMC cleavage fluorescence; inhibition, % (concentration not given with the values); 330,000 tested, 0.33% active; AID 588478;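 active means mean inhibition over replicate wells above about 20%, limit read from the data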;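 further: 0% = compound-free wells with enzyme and 100% = wells lacking proteasome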
Target sequence (Q9Y5K5 whole entry, looked up): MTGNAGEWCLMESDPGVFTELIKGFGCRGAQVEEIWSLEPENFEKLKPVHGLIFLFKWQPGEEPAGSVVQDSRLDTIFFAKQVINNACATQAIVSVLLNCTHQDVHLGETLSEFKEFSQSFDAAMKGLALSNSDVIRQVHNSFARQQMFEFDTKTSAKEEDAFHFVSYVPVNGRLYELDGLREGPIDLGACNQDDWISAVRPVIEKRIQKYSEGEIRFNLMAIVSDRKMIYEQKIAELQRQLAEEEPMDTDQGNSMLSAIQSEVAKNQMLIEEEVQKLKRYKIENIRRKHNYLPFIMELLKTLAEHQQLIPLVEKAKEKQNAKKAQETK
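Reagent: Ub-AMC substrate; assay system: Proteasome-associated human UCH37 deubiquitinase; controls: no-proteasome and no-compound wells; read-out: % inhibition of Ub-AMC cleavage fluorescence; timing: 30 min preincubation with enzyme, 25 min cleavage at room temperature; signal: AMC fluorescence from Ub-AMC cleavage, excitation 355 nm, emission 460 nm; buffer or medium: Tris-HCl pH 7.4 plus ovalbumin, ATP-MgCl2, DTT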
Cmpd fluor yeast – counter-screen for efflux pump inhibitors: compound fluorescence | shares compounds with Efflux pump inh | S. cerevisiae AD/pABC3, flow cytometry | fluorescence ratio to DMSO, % at 10 µM | 1,700 tested, 4% active;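 active means fluorescence ratio to DMSO above its plate's cutoff, the plate mean ratio plus 5 SD, cut at about 210% in these data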;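 further: unstained yeast with no Nile Red so the signal is compound autofluorescence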
CaMdr1 efflux inh – inhibitors of Candida albicans Mdr1 efflux pump. shares compounds with Efflux pump inh. S. cerevisiae AD/CaMDR1, Nile Red efflux, flow cytometry. inhibition, % at 10 µM. 1,700 tested, 1% active. AID 588518; in the data active means inhibition above about 26%;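 further: 0% = DMSO vehicle and 100% = reference inhibitor; higher means more Nile Red retained so more efflux inhibition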
CaCdr2 efflux inh – inhibitors of Candida albicans Cdr2 efflux pump; Nile Red retention ratio vs DMSO, % at 10 µM; S. cerevisiae AD/CaCDR2, Nile Red retention, flow cytometry; shares compounds with Efflux pump inh; 1,700 tested, 4% active; in the data active means Nile Red retention ratio vs DMSO above about 190%;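 further: higher ratio means more blocking of Cdr2 efflux of the dye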
Cdr1 pump inh – blocks the Candida albicans Cdr1 efflux pump in yeast | inhibition, % at 10 µM | S. cerevisiae AD/CaCDR1, Nile Red efflux, flow cytometry | shares compounds with Efflux pump inh | 1,700 tested, 1% active | AID 588522;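 active means inhibition above the screen-wide mean plus twice its standard deviation, cut at about 32% in these data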
Starred values were filed as active, the others as inactive. Rows were chosen to be rich in hits. Some 2.1% of all compounds tested hit in one or more screens of this group.

How did O=C(NCc1cccc(Cl)c1)NC(=O)c1csc([N+](=O)[O-])c1 do in these assays?
SUMO Mot1 rescue: -1.1; Efflux pump inh: 0.9*; RTF Ca sens act: 0.9; RTF Ca sens inh: 2.2; ARNT TACC3 PPI: 3.7; UCH37 inh: 1.0; Cmpd fluor yeast: 95.5; CaMdr1 efflux inh: -0.1; CaCdr2 efflux inh: 128.7; Cdr1 pump inh: 0.5

How did COc1cccc(-c2c(C(=O)NN=C(C)c3cccs3)nnn2-c2nonc2N)c1 do in these assays?
UCH37 inh: 3.5

Results for CCCC(O)(c1ccccc1)C(CN1CCOCC1)c1ccccc1 (centres undefined) ?
SUMO Mot1 rescue: 42.9; Efflux pump inh: -0.1; RTF Ca sens act: 6.3; RTF Ca sens inh: -10.6; ARNT TACC3 PPI: -1.7; UCH37 inh: 5.1

How did CC(=O)C(=NNc1ccccc1)Sc1nncn1C do in these assays?
UCH37 inh: 8.2

Results for CCc1c(C)nc2c(OC)cccc2c1SCCC(=O)O ?
SUMO Mot1 rescue: 2.0; Efflux pump inh: 10.2*; RTF Ca sens act: 1.9; RTF Ca sens inh: 16.6; ARNT TACC3 PPI: -5.0; UCH37 inh: -11.3; Cmpd fluor yeast: 112.4; CaMdr1 efflux inh: -0.2; CaCdr2 efflux inh: 112.4; Cdr1 pump inh: 0.2

How did O=c1c2ccccc2nnn1Cc1cccc2ccccc12 do in these assays?
SUMO Mot1 rescue: -10.4; Efflux pump inh: -0.1; RTF Ca sens act: -2.9; RTF Ca sens inh: 3.1; ARNT TACC3 PPI: -9.4; UCH37 inh: 3.0

What do the screens show for `CCCC(=O)NC(c1ccc(C)cc1)c1ccc2cccnc2c1O` (centres undefined)?
SUMO Mot1 rescue: 1.2; Efflux pump inh: -0.2; RTF Ca sens act: -2.1; RTF Ca sens inh: -8.6; ARNT TACC3 PPI: -23.6

Results for C[C@@]12C(=O)Nc3cc(F)c(F)cc3C(=O)N1[C@H]1c3cc(Cl)ccc3OC[C@@H]1[C@@H]2c1ccccc1 ?
SUMO Mot1 rescue: 187.6; Efflux pump inh: 0.0; RTF Ca sens act: -5.2; RTF Ca sens inh: -4.5; ARNT TACC3 PPI: 3.6; UCH37 inh: -0.9; Cmpd fluor yeast: 113.5; CaMdr1 efflux inh: -0.3; CaCdr2 efflux inh: 114.4; Cdr1 pump inh: 0.0

Results for CC(=NNS(=O)(=O)c1c(C)cc(C)cc1C)c1ccncc1 ?
UCH37 inh: 4.0

What do the screens show for `O=C(CCC1CCCCC1)NNC(=O)NC12CC3CC(CC(C3)C1)C2`?
SUMO Mot1 rescue: -9.6; Efflux pump inh: 0.7*; RTF Ca sens act: -5.4; RTF Ca sens inh: 0.2; ARNT TACC3 PPI: -1.8; UCH37 inh: 3.1; Cmpd fluor yeast: 98.2; CaMdr1 efflux inh: -0.4; CaCdr2 efflux inh: 87.3; Cdr1 pump inh: -0.1

What do the screens show for `Cc1ccc(CC(=O)NCCc2ccc(S(N)(=O)=O)cc2)cc1`?
SUMO Mot1 rescue: 20.6; Efflux pump inh: -0.1; RTF Ca sens act: 2.2; RTF Ca sens inh: -6.3; ARNT TACC3 PPI: -1.3; UCH37 inh: 3.0

How did COc1ccc(C=NNC(=O)C(=O)N2CCCC2)cc1 do in these assays?
UCH37 inh: 3.5
